Here are results for 33 compounds from ChEMBL document CHEMBL1127292, “Inhibition of myeloperoxidase release from rat polymorphonuclear leukocytes by a series of azachalcone derivatives” (J Med Chem, 1994).

Where only a bound is given, the exact number is not on record here.

One test is filed under the species Rattus norvegicus. In words: Ability to inhibit N-formyl-methionyl-leucyl-phenylalanine (fMLP)-stimulated release of myeloperoxidase (MPO) from rat polymorphonuclear leukocytes (PMN). It counts as functional. Summed up: (§1)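 Peritoneal PMN were taken from Harlan Sprague-Dawley rats (150-250 g), with >90% viability by trypan blue and >90% PMN by Wright-Giemsa stain. Cells in suspension (2 × 10^7 cells/mL) were stimulated with 0.1 μM fMLP for 30 min at 37 °C in the presence of test agent. MPO in the supernatant was measured by MPO-catalyzed oxidation of o-dianisidine.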
Broadly, the IC50 is the point on the concentration scale where inhibition reaches its midpoint. Low readings indicate greater potency in that assay, high ones weaker potency in that assay. `CN(C)c1ccc(C(=O)/C=C/c2ccncc2)cc1` showed an IC50 of 11 µM. This lies in the double-digit micromolar range.
The compound `CO/N=C(\C=C\c1ccncc1)c1cc(OC)c(OC)c(OC)c1` came in with an IC50 of more than 100 µM.
`N#Cc1cccc(C(=O)/C=C/c2ccncc2)c1` displayed an IC50 of 85 µM.
`CSc1ccc(C(=O)/C=C/c2ccncc2)cc1`: the IC50 worked out at 33 µM.
The compound `N#Cc1ccc(C(=O)/C=C/c2ccncc2)cc1` displayed an IC50 of 123 µM. Against the preceding compound, the IC50 is about 3.7-fold higher.
Same read-out and setting: for `O=C(/C=C/c1ccncc1)c1ccc(C(F)(F)F)cc1` the value was 204 µM.
`O=C(/C=C/c1ccncc1)c1ccccc1` showed an IC50 of 49 µM.
Take `O=C(/C=C/c1ccncc1)c1cccc(Cl)c1`: 69 µM corresponded to half-maximal inhibition (IC50).
Take `O=C(c1ccccc1)c1ccc2ncccc2c1`: the concentration for half-maximal inhibition (IC50) is more than 100 µM.
In the case of `COc1cc(C(O)/C=C/c2ccncc2)cc(OC)c1OC` (stereo not drawn), the IC50 was more than 100 µM.
The same measure, in the same setting: next, `CC(C)(C)c1ccc(C(=O)/C=C/c2ccncc2)cc1`: 47 µM.
`O=c1cc(-c2cccnc2)oc2ccccc12` gave an IC50 of more than 100 µM.
As for `COc1cc(C(=O)/C=C/c2cc[n+](C)cc2)cc(OC)c1OC`, the IC50 was more than 50 µM.
The same measure, in the same setting: for `O=C(c1ccccc1)c1cccc(-c2cccnc2)c1` the value was more than 100 µM; for `O=C1c2ccccc2-c2cccc(-c3cccnc3)c21`, more than 100 µM; for `CN(C)c1cccc(C(=O)/C=C/c2ccncc2)c1`, 19 µM.
Same read-out and setting: for `COc1cc(C(=O)CCc2ccncc2)cc(OC)c1OC` the value was more than 100 µM.
The compound `COc1cc(C(=O)/C=C/c2ccccn2)cc(OC)c1OC` registered an IC50 of 18 µM.
Same read-out and setting: next, `COc1cc(C(=O)/C=C(\C)c2ccncc2)cc(OC)c1OC`: more than 100 µM.
Take `Cc1cccc(C(=O)/C=C/c2ccncc2)c1`: inhibition was half-maximal at 39 µM (IC50).
Same read-out and setting: for `O=C(C#Cc1ccncc1)c1ccccc1` the value was 16 µM; for `COc1cc(C(=O)/C(C)=C/c2ccncc2)cc(OC)c1OC`, more than 100 µM; for `O=C(c1ccccc1)c1ccccc1-c1cccnc1`, more than 100 µM.
Same read-out and setting: for `COc1cc(C(=O)/C=C/c2cccnc2)cc(OC)c1OC` the value was 30 µM; for `O=C(/C=C/c1ccncc1)c1ccco1`, 50 µM; for `O=C1c2ccccc2-c2ccc(-c3cccnc3)cc21`, more than 100 µM.
`O=C(/C=C/c1ccncc1)c1cccc(C(F)(F)F)c1` displayed an IC50 of 41 µM.
Compound `O=C(/C=C/c1ccncc1)c1ccc(Cl)cc1` gave a 50% inhibitory concentration (IC50) of 60 µM.
As to `O=C(c1ccccc1)c1ccc(-c2cccnc2)cc1`, the IC50 is more than 100 µM.
Regarding `C(=C\c1noc2ccccc12)/c1ccncc1`, the IC50 was more than 100 µM.
Still for that read-out and setting: for `O=C(/C=C/c1ccncc1)c1cccs1` the value was 30 µM; for `COc1cc(C(=O)/C=C/c2ccncc2)cc(OC)c1OC`, 7 µM.

For the next test, the species on record is Rattus norvegicus. In words: Tested for ability at 50 uM to inhibit N-formyl-methionyl-leucyl-phenylalanine (fMLP) stimulated release of Myeloperoxidase (MPO) from rat polymorphonuclear leukocytes (PMN). In kind it is functional. The method in brief:
as §1
As a reminder, the inhibition is the change of the read-out against control, counted positive when it falls. A low value points to little suppression. In the case of `COc1cc(/C=C\C(=O)c2ccncc2)cc(OC)c1OC`, testing at 50 µM gave an inhibition of 28%.
